mABHD4 FP: inhibits mouse alpha/beta hydrolase domain 4; inhibition, % at 8.92 µM; AID 720543; actives 0.54% (n = 370,000); purified mABHD4, FP-Rh probe fluorescence polarization; Q8VD66;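 active = inhibition exceeding the mean over every tested compound plus 3 SD, cut at about 30% in these data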;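 note: 0% = plate median of compound wells and 100% = S159A mutant with DMSO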
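Assay system: mABHD4 protein; medium: HEPES pH 7.0, NaCl, Pluronic buffer; dosing: 8.92 µM, single dose; schedule: 45 min + 60 min at 25 °C; signal: FP readout, ex 525 nm / em 598 nm; read-out: normalized percent inhibition of probe labeling; repeats: single replicate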
PRMT1 inh: inhibitors of human PRMT1; recombinant PRMT1, activity-based probe fluorescence polarization; inhibition, % at 2.79 µM; actives 1.3% (n = 370,000); AID 652257;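 active = inhibition above about 21% made by adding two undisclosed values, limit read from the data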
Target sequence (Q99873 whole entry, looked up): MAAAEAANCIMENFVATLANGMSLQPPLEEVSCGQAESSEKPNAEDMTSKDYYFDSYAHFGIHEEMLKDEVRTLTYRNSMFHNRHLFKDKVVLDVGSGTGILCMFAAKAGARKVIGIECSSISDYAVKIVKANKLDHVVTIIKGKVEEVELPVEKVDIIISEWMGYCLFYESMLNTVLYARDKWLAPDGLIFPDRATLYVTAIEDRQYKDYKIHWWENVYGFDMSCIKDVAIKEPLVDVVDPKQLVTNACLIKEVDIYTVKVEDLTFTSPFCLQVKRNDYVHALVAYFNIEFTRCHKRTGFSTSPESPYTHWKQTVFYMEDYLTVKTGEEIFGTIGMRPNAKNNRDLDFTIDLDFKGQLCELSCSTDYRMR
SIAE inh: inhibitors of human sialic acid acetylesterase SIAE | Q9HAT2 | SIAE FP-Rh probe binding, fluorescence polarization | inhibition, % at 9.66 µM | actives 0.69% (n = 370,000) | AID 1053197;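 active = inhibition above a cutoff: mean of compounds within the control limits plus 3 SD of those, cut at about 17% in these data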;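 note: 0% = plate median of compound wells and 100% = probe without SIAE protein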
HTRA1 inh: blocks human HTRA1 serine peptidase | Q92743 | recombinant HTRA1, FP-rhodamine activity-based probe, fluorescence polarization | inhibition, % at 5.96 µM | actives 0.5% (n = 340,000); in the data active = inhibition above about 36%;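 note: 0% = enzyme with DMSO and 100% = wells lacking enzyme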
TCR-CD3 inh: inhibitors of human TCR-CD3 interaction. TAMRA-labeled TCR probe fluorescence, biochemical. inhibition, % at 9.4 µM. actives 0.37% (n = 360,000). AID 651800; in the data active = inhibition above about 19%;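 note: recombinant mutant TCR 2C K166C tagged with TAMRA read by polarization; 0% = receptor in buffer alone and 100% = receptor with positive control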
SIAE inh conf: human SIAE inhibition, confirmation. actives 13% (n = 2,300). shares compounds with SIAE inh. SIAE FP-Rh activity-based probe, fluorescence polarization. inhibition, % at 9.66 µM;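 active = mean inhibition of the replicates above the hit cutoff set in the primary screen, cut at about 17% in these data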;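 note: 0% = SIAE with DMSO and probe and 100% = probe without SIAE; inhibitors lower polarization as more probe stays unbound to SIAE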
The depositor's hits bear a star; x = no result given. Most compounds without a hit are left out; they make up all but 2.7% or so of the library.

SMILES	mABHD4 FP	PRMT1 inh	SIAE inh	HTRA1 inh	TCR-CD3 inh	SIAE inh conf
COc1ccccc1CNC1CCC12CCC(c1ccccc1)CC2 (stereo not given)	6.1	2.1	0.0	x	x	x
COc1cc2cc(CCCOC(=O)c3ccco3)oc(=O)c2cc1OC	5.0	-6.0	9.5	-3.6	3.0	x
COc1ccccc1OCC(=O)N1CCN(S(=O)(=O)c2ccc(Cl)cc2)CC1	-1.0	3.3	6.1	-3.8	-7.9	x
COc1ccc(NC(=O)c2cc(C3CCCCN3C(=O)c3cccs3)on2)c(C)c1 (stereo not given)	1.3	0.7	-2.9	x	-5.3	x
CC1CCN(C(=O)CN2C(=O)C(=O)N(C)C2=O)c2ccccc2S1 (stereo not given)	3.1	-2.7	4.8	-6.9	-4.9	x
Cc1ccc([N+](=O)[O-])cc1NC(=O)C1CCN(S(C)(=O)=O)CC1	5.3	-2.9	19.6*	0.5	0.9	2.7
COc1cc(NC(=O)c2ccccc2)c(OC)cc1NC(=O)CSc1[nH]c(=O)cc(C)c1C#N	9.9	-1.7	-0.5	7.9	-3.3	x
O=C(Nc1ccc(F)cc1)C(c1cc2ccccc2o1)N1CCN(C(=O)c2ccco2)CC1 (stereo not given)	-14.7	6.8	-4.0	x	-5.0	x
Nc1ccc(NC(=S)Nc2ccccc2)cc1	12.0	1.4	17.2*	18.4	9.9	2.9
O=C(Nc1c(-c2ccccc2)[nH][nH]c1=O)c1ccco1	8.8	4.1	15.7	x	-3.0	x
Cc1ccc(NS(=O)(=O)c2ccc3c(c2)C(=O)c2ccccc2C3=O)c(C)c1	11.4	-2.1	18.4*	-2.3	-1.3	4.0
Cc1cc(C)cc(S(=O)(=O)c2cn(C)c3cc(N4CCN(C)CC4)c(F)cc3c2=O)c1	-0.2	-4.3	1.0	0.1	6.9	x
COc1cc(NC(=O)c2cccs2)c(OC)cc1NC(=O)Cc1ccccc1	2.1	3.0	18.8*	-0.9	-6.1	0.1
CCN(CC)CCCN1C=C2C(=O)C(C)(OC(=O)CCC(=O)OC)C(=O)C(Br)=C2C=C1c1ccc(OC)cc1 (stereo not given)	15.3	3.1	2.9	19.8	7.5	x
O=C(NNc1ccccc1C(F)(F)F)c1sccc1Br	-1.4	-4.2	24.9*	-6.2	7.1	-2.8
O=C(Nc1ccccc1)Nc1nnc([C@@H]2C[C@H](O)[C@@H](CO)O2)s1	4.9	4.5	47.0*	x	-5.2	0.4
COCCn1c(N)c(C#N)c2nc3ccccc3nc21	3.7	2.6	19.0*	-2.0	1.2	6.1
Cc1ccccc1NC(=O)COC(=O)C1(C)CC1(Cl)Cl (stereo not given)	-1.6	0.1	18.7*	-4.5	7.0	11.5
NNc1nc2ccc(Cl)cc2s1	-1.9	-2.1	23.0*	19.0	0.7	0.6
CCOC(=O)C1=C(C)N=c2s/c(=C\c3ccc(OCC(=O)O)cc3)c(=O)n2C1c1ccccc1OC (stereo not given)	-11.8	16.9	-2.7	-17.8	-0.7	x
CCCCCCNC(=O)CCCCCNS(=O)(=O)c1ccc(OC)cc1	1.3	-0.2	1.8	-3.7	4.9	x
CCS(=O)(=O)N1CCN(C(=O)c2ccc3nc(C)c(N(C)C(=O)CCc4ccccc4)n3c2)CC1	9.0	-2.4	6.0	x	6.7	x
COc1cc(C2C3=C(CC(C)(C)CC3=O)NC3=C2C(=O)c2ccccc23)ccc1O (stereo not given)	19.3	3.4	16.0	17.8	6.7	x
COC(=O)c1nn(-c2ccc(OC)cc2)c(=O)cc1NN	6.5	0.2	5.7	-3.9	4.7	x
COc1cc(/C=N/NC(=O)c2ccc(COc3cc(C)ccc3C(C)C)cc2)cc(OC)c1O	-2.2	-0.1	21.9*	-9.2	1.5	4.6
SMILES	mABHD4 FP	PRMT1 inh	SIAE inh	HTRA1 inh	TCR-CD3 inh	SIAE inh conf
NS(=O)(=O)c1ccc(N/N=C/c2cn(-c3ccccc3)nc2-c2cccs2)cc1	-13.6	2.0	22.6*	-19.6	-1.7	3.4
N#Cc1cccnc1N1CCN(C(c2ccnc3ccccc23)c2nnnn2-c2ccc3c(c2)OCCO3)CC1 (stereo not given)	4.3	8.6	4.9	x	-1.3	x
CCc1ccc(CNC(=O)CCS(=O)(=O)Cc2ccccc2F)cc1	-7.2	-1.1	19.9*	-6.8	0.4	4.0
COc1ccccc1NC(=O)c1cc2c(CO)cnc(C)c2oc1=Nc1cc(OC)c(OC)c(OC)c1	4.5	-0.9	18.5*	0.2	-1.1	5.0
S=c1[nH]nc(-c2ccncc2)n1/N=C/C=C/c1ccco1	16.9	16.8	19.0*	7.8	4.0	2.1
Nc1ccc(C2=Nc3cccc4cccc(c34)N2)cc1	-3.0	-2.1	24.2*	19.4	4.8	4.1
Cc1cc(C)nc(N2CCCC(C(=O)NC(C)C)C2)n1 (stereo not given)	0.2	-1.9	17.6*	7.8	1.4	-4.6
CC1(C)CC(=O)C2=C(C1)NC1=C(C(=O)c3ccccc31)C2c1ccc(Cl)cc1 (stereo not given)	26.9	1.2	30.0*	8.0	-1.0	13.6
CC(C)(C)c1ccc(OCCNC(=S)Nc2ccccc2)cc1	-24.3	-2.3	17.3*	-45.5	7.2	-11.0
CC(C)CCOc1ccc(C(=O)NCC(c2ccco2)N(C)C)cc1 (stereo not given)	-6.5	3.0	11.2	-1.4	-11.0	x
COc1cc(/C=C/c2ccc3cccc(OC)c3n2)c(OC(C)=O)c([N+](=O)[O-])c1	7.9	-0.3	4.9	17.1	-2.6	x
NC(=O)c1ncn([C@@H]2O[C@H](C(=O)N[C@H](Cc3ccccc3)C(=O)N3CCN(CC(=O)Nc4ccccn4)CC3)[C@@H](O)[C@H]2O)n1	4.9	-1.6	44.2*	x	6.1	38.5*
c1cc(CNCC2CCCO2)ccn1 (stereo not given)	-2.5	-0.9	6.1	9.2	-0.3	x
CC1CCN(C(=O)/C(=C\c2ccco2)NC(=O)c2ccccc2)CC1	8.6	6.7	23.5*	-0.2	-9.5	1.5
Cc1ccn2cc(-c3ccc(Br)cc3)nc2c1	2.9	-0.7	17.2*	-7.2	6.6	-1.0
Cc1cc(OC(=O)c2cc(F)c(F)cc2Cl)nc(C)n1	6.8	-1.6	19.4*	7.2	-0.8	2.6
O=C(/C=C/Nc1ccc(Cc2ccc(N/C=C/C(=O)C(F)(F)F)cc2)cc1)C(F)(F)F	-8.4	2.0	-5.2	-2.9	-7.6	x
Cc1nc2sc(C(c3ccccc3)N3CC(C)OC(C)C3)c(O)n2n1 (stereo not given)	-2.4	-0.3	-4.2	-11.8	0.6	x
CC(C)(C)N1C(=O)c2ccccc2NC(=O)C1C(=O)NCc1ccco1 (stereo not given)	-0.1	1.3	-2.0	x	6.2	x
CN(C)c1ccc(CNCC2CCCO2)cc1 (stereo not given)	-3.1	1.4	17.6*	3.0	1.5	-1.7
CCC(c1nnnn1Cc1ccco1)N(CCc1ccccc1)Cc1cc2cc(C)ccc2[nH]c1=O (stereo not given)	6.8	18.9	3.8	-56.4	-3.2	x
